Among the data in ChEMBL document CHEMBL4177575 (Bioorg Med Chem, 2017) are Activity and IC50 values, retold here.

Assay [1] concerns A549. Description: Induction of apoptosis in human A549 cells assessed as necrotic cell level at 3 uM incubated for 48 hrs by Annexin VFITC and propidium iodide staining based flow cytometry (reference value: 2.69%). It is filed as functional. In outline:
(§1)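 A549 cells seeded in RPMI 1640 and treated 48 h at 3, 6 or 12 µM. Cells then stained with Annexin V-FITC plus propidium iodide, 30 min at 4 °C in the dark, and analysed on a FACS Calibur flow cytometer.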

The subject of assay [2] is A549. Put plainly: Induction of apoptosis in human A549 cells assessed as early apoptotic cell level at 3 uM incubated for 48 hrs by Annexin VFITC and propidium iodide staining based flow cytometry (reference value: 0.64%). The format is functional. In outline: as §1
Assay [3] has as its system A549. Description: Induction of apoptosis in human A549 cells assessed as early apoptotic cell level at 12 uM incubated for 48 hrs by Annexin VFITC and propidium iodide staining based flow cytometry (reference value: 0.64%). It is filed as functional. Put shortly:
as §1

Assay [4] has as its system A549. Put plainly: Induction of apoptosis in human A549 cells assessed as early apoptotic cell level at 6 uM incubated for 48 hrs by Annexin VFITC and propidium iodide staining based flow cytometry (reference value: 0.64%). The format is functional. In outline: as §1
For assay [5], the system named is A549. Description: Induction of morphological changes in human A549 cells assessed as induction of cell shrinking at 1.85 uM incubated for 12 hrs by acridine orange dye based inverted microscopy and fluorescence microscopy. It is filed as functional. In outline: (§2)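 Untreated control included. A549 cells exposed 12 h at 1.85 μM, then single-stained with acridine orange. Nuclei and morphology examined by inverted and fluorescence microscopy.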

For assay [6], the system named is A549. Put plainly: Induction of morphological changes in human A549 cells assessed as induction of chromatin condensation at 1.85 uM incubated for 12 hrs by acridine orange dye based inverted microscopy and fluorescence microscopy. The format is functional, cell-based. In outline: as §2
For assay [7], the system named is A549. Description: Induction of morphological changes in human A549 cells assessed as induction of DNA fragmentation at 1.85 uM incubated for 12 hrs by acridine orange dye based inverted microscopy and fluorescence microscopy. The format is functional, cell-based. In outline: as §2
Assay [8] relates to MCF7. Description: Cytotoxicity against human MCF7 cells assessed as reduction in cell viability incubated for 72 hrs by MTT assay. It is filed as functional, cell-based. Put shortly:
(§3)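 Cells grown in MEM with 10% FBS; about 4×10^3 cells per well, pre-incubated 24 h at 37 °C in 5% CO2, then exposed to compound for 72 h. Seven concentrations, threefold serial dilution from 100 ug/mL initial. MTT at 5 µg/mL terminal concentration for 4 h; formazan dissolved in DMSO, absorbance read at 492 nm against 630 nm reference. IC50 is the average of two determinations.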

The test system of assay [9] is HepG2. Description: Cytotoxicity against human HepG2 cells assessed as reduction in cell viability incubated for 72 hrs by MTT assay. It is filed as functional, cell-based. As to conditions: HepG2, 72 h. In outline:
as §3

Assay [10] concerns PC-3. Description: Cytotoxicity against human PC3 cells assessed as reduction in cell viability incubated for 72 hrs by MTT assay. The format is functional, cell-based. In outline:
as §3

The target of assay [11] is Vascular endothelial growth factor receptor 2 (Homo sapiens, UniProt P35968). Description: Inhibition of VEGFR2 (unknown origin) incubated for 10 mins using FAM-labeled peptide and ATP by mobility shift assay.
The target of assay [12] is T1, Receptor-type tyrosine-protein kinase FLT3 (Homo sapiens, UniProt P36888).
T1 sequence (P36888 whole entry): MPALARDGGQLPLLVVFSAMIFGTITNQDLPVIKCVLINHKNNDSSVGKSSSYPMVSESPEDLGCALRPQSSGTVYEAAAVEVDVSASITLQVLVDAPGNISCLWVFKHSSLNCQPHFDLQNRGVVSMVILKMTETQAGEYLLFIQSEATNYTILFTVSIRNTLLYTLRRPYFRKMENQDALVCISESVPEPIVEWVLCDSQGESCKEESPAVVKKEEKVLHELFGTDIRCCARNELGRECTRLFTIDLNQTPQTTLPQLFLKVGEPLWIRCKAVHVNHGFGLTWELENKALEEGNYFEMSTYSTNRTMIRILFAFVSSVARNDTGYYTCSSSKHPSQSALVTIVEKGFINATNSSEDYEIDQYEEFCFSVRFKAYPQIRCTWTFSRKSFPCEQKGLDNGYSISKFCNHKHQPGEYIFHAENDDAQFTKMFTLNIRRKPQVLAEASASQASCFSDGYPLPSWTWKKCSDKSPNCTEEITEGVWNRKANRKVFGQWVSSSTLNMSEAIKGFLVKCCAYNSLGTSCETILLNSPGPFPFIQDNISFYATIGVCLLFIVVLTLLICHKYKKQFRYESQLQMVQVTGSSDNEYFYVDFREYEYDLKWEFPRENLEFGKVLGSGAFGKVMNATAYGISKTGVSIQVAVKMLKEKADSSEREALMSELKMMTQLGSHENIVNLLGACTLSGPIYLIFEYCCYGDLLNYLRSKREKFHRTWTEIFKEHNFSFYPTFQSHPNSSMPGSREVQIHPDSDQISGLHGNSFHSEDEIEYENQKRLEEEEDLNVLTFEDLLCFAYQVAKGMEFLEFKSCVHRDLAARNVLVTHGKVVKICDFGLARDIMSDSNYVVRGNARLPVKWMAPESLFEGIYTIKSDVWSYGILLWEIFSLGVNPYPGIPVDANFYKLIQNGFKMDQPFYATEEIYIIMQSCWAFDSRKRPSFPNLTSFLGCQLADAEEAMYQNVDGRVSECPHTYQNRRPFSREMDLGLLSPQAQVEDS
Put plainly: Inhibition of FLT3 (unknown origin) incubated for 10 mins using FAM-labeled peptide and ATP by mobility shift assay. Put shortly:
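Mobility shift assay in 384-well plates. Kinase buffer: 50 mM HEPES pH 7.5, 10 mM MgCl2, 0.0015% Brij-35, 2 mM DTT. Compound, diluted from a 500 μM DMSO stock, preincubated with enzyme 10 min at room temperature. FAM-labelled peptide and ATP then added and the reaction run at 28 °C. Stopped with EDTA-containing buffer and read on Caliper. Inhibition = (max−conversion)/(max−min)×100, with DMSO wells as max and enzyme-free wells as min.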

Assay [13] concerns the target Epidermal growth factor receptor (Homo sapiens, UniProt P00533). Description: Inhibition of EGFR (unknown origin) incubated for 10 mins using FAM-labeled peptide and ATP by mobility shift assay.
For assay [14], the target named is RAF proto-oncogene serine/threonine-protein kinase (Homo sapiens, UniProt P04049). Put plainly: Inhibition of CRAF (unknown origin) incubated for 10 mins using FAM-labeled peptide and ATP by mobility shift assay. Put shortly:
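Mobility shift assay in 384-well plates. Compound, diluted from a 500 μM DMSO stock, preincubated with enzyme 10 min at room temperature. FAM-labelled peptide and ATP then added and the reaction run at 28 °C. Stopped with EDTA-containing buffer and read on Caliper. Inhibition = (max−conversion)/(max−min)×100, with DMSO wells as max and enzyme-free wells as min.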

Assay [15] concerns A549. Put plainly: Induction of apoptosis in human A549 cells assessed as late apoptotic cell level at 12 uM incubated for 48 hrs by Annexin VFITC and propidium iodide staining based flow cytometry (reference value: 3.4%). The format is functional. In outline:
as §1

In assay [16] the test system is A549. Put plainly: Induction of apoptosis in human A549 cells assessed as necrotic cell level at 6 uM incubated for 48 hrs by Annexin VFITC and propidium iodide staining based flow cytometry (reference value: 2.69%). It is filed as functional. In outline:
as §1

For assay [17], the system named is A549. Put plainly: Induction of apoptosis in human A549 cells assessed as viable cell level at 12 uM incubated for 48 hrs by Annexin VFITC and propidium iodide staining based flow cytometry (reference value: 93.27%). The format is functional. Put shortly:
as §1

pIC50: −log10 of the molar value. Active and inactive are the calls of the source. The rule behind the calls is not given here. Bounds are passed on as bounds.

Sequence of Epidermal growth factor receptor (P00533 whole entry): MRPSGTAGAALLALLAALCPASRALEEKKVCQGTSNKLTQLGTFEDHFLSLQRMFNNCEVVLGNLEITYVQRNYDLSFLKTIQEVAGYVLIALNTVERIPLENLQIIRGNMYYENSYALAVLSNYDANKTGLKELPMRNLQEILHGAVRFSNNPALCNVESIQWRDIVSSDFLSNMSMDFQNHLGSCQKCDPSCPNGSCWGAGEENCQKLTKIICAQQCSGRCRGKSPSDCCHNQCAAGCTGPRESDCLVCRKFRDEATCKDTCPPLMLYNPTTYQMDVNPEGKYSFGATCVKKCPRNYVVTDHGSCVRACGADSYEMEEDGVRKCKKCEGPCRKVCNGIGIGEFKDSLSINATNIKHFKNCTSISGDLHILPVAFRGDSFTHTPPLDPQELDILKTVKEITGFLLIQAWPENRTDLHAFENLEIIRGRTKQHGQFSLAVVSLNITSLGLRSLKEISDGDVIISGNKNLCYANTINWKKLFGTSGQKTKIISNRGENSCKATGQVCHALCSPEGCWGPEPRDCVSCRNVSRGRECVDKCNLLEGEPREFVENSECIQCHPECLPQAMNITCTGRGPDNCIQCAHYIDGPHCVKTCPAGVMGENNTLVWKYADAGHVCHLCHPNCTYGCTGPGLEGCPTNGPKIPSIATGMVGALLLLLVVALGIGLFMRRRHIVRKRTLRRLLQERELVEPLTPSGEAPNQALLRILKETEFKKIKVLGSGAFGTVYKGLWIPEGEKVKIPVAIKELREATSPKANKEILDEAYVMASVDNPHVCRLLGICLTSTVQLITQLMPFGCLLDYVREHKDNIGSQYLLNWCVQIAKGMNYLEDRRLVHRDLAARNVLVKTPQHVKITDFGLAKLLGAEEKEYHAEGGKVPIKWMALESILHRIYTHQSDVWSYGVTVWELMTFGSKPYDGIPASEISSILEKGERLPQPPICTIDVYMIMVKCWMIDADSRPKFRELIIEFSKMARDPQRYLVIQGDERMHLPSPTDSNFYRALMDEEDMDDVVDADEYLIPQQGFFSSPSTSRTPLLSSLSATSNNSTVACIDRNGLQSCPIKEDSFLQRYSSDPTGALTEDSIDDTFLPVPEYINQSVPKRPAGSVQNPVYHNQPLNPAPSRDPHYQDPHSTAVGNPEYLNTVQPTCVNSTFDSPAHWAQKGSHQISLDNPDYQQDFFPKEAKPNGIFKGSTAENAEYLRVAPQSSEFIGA
Sequence of Vascular endothelial growth factor receptor 2 (P35968 whole entry): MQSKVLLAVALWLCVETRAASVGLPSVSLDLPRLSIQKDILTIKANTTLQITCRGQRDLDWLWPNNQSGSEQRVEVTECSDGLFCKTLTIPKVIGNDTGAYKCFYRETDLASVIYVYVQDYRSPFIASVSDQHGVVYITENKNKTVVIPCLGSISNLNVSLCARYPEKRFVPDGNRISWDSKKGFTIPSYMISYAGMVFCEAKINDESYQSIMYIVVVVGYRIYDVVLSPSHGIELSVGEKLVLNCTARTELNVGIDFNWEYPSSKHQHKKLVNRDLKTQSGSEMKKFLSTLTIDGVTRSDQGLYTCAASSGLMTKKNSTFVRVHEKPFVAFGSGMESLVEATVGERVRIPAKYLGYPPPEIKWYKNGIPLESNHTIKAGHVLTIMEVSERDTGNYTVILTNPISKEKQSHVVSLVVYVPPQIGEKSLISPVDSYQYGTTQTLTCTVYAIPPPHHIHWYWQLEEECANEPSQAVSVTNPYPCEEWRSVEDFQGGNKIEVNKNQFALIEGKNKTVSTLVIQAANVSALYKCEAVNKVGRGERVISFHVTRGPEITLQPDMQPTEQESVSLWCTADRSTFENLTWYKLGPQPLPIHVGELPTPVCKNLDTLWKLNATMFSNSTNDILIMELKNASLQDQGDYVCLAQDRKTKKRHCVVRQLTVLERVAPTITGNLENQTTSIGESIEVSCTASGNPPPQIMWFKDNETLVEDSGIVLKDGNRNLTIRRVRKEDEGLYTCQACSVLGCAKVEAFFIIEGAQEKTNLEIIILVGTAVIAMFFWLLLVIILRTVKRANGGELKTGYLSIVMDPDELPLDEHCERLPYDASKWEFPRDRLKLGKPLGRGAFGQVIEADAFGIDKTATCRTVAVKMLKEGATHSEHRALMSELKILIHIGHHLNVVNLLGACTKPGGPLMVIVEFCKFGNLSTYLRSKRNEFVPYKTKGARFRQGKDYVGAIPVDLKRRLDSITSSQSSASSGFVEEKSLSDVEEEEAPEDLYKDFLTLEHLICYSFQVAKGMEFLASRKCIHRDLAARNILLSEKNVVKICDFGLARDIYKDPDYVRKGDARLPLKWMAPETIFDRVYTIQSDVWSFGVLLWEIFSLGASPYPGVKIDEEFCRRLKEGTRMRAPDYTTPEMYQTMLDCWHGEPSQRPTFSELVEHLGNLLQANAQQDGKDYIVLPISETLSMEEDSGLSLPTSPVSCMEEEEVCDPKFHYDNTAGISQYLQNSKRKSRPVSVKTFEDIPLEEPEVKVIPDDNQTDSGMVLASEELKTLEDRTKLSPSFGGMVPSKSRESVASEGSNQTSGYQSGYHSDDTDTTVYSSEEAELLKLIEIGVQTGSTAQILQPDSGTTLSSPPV
Sequence of RAF proto-oncogene serine/threonine-protein kinase (P04049 whole entry): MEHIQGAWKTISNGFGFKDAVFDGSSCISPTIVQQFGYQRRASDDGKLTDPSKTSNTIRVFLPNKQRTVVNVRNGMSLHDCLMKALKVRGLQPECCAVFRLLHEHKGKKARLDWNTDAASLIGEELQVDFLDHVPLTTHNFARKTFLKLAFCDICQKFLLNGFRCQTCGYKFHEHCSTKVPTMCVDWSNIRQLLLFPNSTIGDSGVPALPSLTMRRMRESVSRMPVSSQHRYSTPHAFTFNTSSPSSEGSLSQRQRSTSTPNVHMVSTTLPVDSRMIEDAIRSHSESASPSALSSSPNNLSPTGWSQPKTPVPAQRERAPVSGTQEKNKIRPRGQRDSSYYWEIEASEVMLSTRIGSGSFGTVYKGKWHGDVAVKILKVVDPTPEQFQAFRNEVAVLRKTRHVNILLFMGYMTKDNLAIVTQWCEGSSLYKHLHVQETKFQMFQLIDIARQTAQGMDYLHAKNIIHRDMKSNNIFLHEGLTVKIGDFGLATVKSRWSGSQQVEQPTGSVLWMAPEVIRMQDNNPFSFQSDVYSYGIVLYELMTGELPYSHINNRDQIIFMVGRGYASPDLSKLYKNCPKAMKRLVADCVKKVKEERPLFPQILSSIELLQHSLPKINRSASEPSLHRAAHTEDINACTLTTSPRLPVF

In the case of `CNC(=O)c1cc(Oc2ccc(C3=NNC(c4cccc(Br)c4)C3)cc2)ccn1` (centres undefined), the Activity in [1] is 4.49%; in [2], 2.2%; in assay [3] it was 11.95%; in assay [4] it was 7.72%; in [8] it was “Dose-dependent effect”; in [10], “Dose-dependent effect”. Also, the figures for the Activity in [15], in assay [16] and in assay [17] were 10.05%, 1.24% and 75.55%, respectively. Further, the outcome in assay [5], in [6] and in assay [7] was Active. For the same compound, the pIC50 was 5.71 in assay [8] (MCF7, 72 h); 5.73 in [9]; 5.45 in assay [10] (PC-3, 72 h); 6.25 in [11]; 5.28 in [12]; below 5.00 in [13]. Moreover, in assay [14], the pIC50 is 5.10.
